In the library only some 2.1% were active in any assay of this set; here they are far more common.
SR-BI HDL uptake: mouse SR-BI HDL lipid transfer inhibition; ldlA[mSR-BI] CHO cells, DiI-HDL uptake fluorescence, 3 h; inhibition, % at 12.5 µM; 320,000 compounds, 0.96% hits; AID 488896;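 active = mean replicate inhibition of at least 70% and a set share of replicates each scoring 70 or more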;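 note: 0% = median of neutral control wells and 100% = median of positive control wells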
Target sequence (Q61009 whole entry, looked up): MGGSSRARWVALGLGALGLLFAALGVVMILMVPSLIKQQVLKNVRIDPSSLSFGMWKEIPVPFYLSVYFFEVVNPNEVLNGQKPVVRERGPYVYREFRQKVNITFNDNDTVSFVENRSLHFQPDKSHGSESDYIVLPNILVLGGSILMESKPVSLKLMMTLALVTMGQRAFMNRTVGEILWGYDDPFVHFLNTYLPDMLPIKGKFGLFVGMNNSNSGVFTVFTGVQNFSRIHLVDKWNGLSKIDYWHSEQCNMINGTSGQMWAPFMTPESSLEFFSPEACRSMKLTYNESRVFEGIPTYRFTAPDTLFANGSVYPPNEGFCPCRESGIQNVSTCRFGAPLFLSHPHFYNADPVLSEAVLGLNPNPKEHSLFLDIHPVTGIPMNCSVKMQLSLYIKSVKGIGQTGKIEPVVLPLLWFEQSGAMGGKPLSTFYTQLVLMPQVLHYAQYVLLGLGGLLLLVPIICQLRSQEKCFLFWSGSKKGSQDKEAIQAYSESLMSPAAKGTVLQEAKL
miR122 inh: miR-122 inhibition in Huh7 cells; 340,000 compounds, 0.3% hits; activation (reporter increase), % at 12.5 µM; Huh7 miR-122 Renilla luciferase sensor, 48 h; neutral wells = 0, positive control = 100; AID 602342;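 active = mean replicate activation score at least 90 and every replicate individually at or above 90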;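 note: higher luciferase means less miR-122 activity so hits act as miR-122 inhibitors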
CAL PDZ FP-1: blocks peptide binding to human CAL PDZ domain | Q9HD26 | purified CAL PDZ, TMR-peptide fluorescence polarization, 1 h | inhibition, % at 20 µM | 330,000 compounds, 0.02% hits | AID 504414;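 active = highest replicate inhibition of at least 40%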;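 note: plate controls were DMSO neutral control wells for no effect and unlabeled competitor peptide control wells for full effect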
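Material – purified CerCALP PDZ construct · Detection – FP readout, S and P plane fluorescence · Measure – percent inhibition from loss of millipolarization · Controls – unlabelled peptide for full inhibition, DMSO wells as neutral · Probe or stimulus – TMR-labelled reporter peptide T*-PRC34 bound in PDZ groove · Times – 1 h at RT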
ARNT-TACC3 inh: disrupts binding between human ARNT and TACC3. Q9Y6A5. AlphaScreen His-ARNT PAS-B/GST-TACC3 binding, luminescence; TACC3 fragment carries E629A point mutation. inhibition, % at 9.99 µM. 390,000 compounds, 0.66% hits. AID 623870;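 active = mean inhibition of replicates at least 50% and at least half of replicates each reaching 50%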;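 note: 0% = complete ARNT plus TACC3 wells and 100% = ARNT alone without TACC3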
SR-BI DiI-HDL act: activators of SR-BI mediated HDL lipid uptake. CHO ldlA[mSR-BI] cells, DiI-HDL uptake fluorescence, 3 h; 100 = double the neutral-control signal. AID 504775. activation, % at 12.5 µM. 320,000 compounds, 0.096% hits;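 active = mean replicate activation of at least 60% and every replicate at or above 60%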;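 note: 0% = median plate neutral-control signal and 100% = twice that signal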
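system = CHO ldlA[mSR-BI] cells, LDL receptor-null, SR-BI overexpressing | medium = Ham's F12 with 0.5% BSA, HEPES 25 mM, pH 7.4 | probe or stimulus = DiI-HDL 10 µg/mL | compound dosing = single-point compound dose | incubation = compound exposure 3 h, 37 °C | technique = DiI fluorescence, bottom read | read-out = cell-associated DiI fluorescence as measure of HDL uptake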
CAL PDZ FP-2: CAL PDZ (human) peptide binding inhibition | Q9HD26 | purified CAL PDZ, TMR-peptide fluorescence polarization, 1 h | inhibition, % at 24.9 µM | 300,000 compounds, 0.92% hits | AID 602252;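 active = mean inhibition of at least 30% with at least half of replicates also reaching 30%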;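 note: 0% = DMSO neutral control and 100% = excess unlabeled competitor peptide PRC23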
An asterisk follows results filed as active; x = not tested or not shown; + = active, no number; [ ] = remark or other dose.

SMILES	SR-BI HDL uptake	miR122 inh	CAL PDZ FP-1	ARNT-TACC3 inh	SR-BI DiI-HDL act	CAL PDZ FP-2
O=C(COC(=O)c1ccc([N+](=O)[O-])o1)NC1CCCC1	-17.8	-8.5	0.5	48.0*	17.8	x
COc1cc(/C=N/N2C(=O)CSC2=S)ccc1O	-11.8	2.7	-0.2	25.5	11.8	-9.3
Cc1ccccc1/C=N/N1C(=O)CSC1=S	-15.3	-11.1	-0.9	38.9*	15.3	-1.0
O=c1c2c(nc3c(-c4ccc(Cl)cc4)c[nH]n13)CCC2	-5.9	-11.1	-0.9	46.0*	5.9	-0.3
O=C(NCCCn1ccnc1)c1cc(-c2ccncc2)nc2ccccc12	-27.7	2.8	-0.4	-2.4	27.7	-5.1
CCN(CC)S(=O)(=O)c1ccc(N/N=C/c2cc(OC)c(OC)cc2OC)nc1	8.0	1.5	-2.7	-8.1	-8.0	0.9
O=C(C[C@H]1C=C[C@@H](NC(=O)C2CCC2)[C@@H](CO)O1)NCCCN1CCOCC1	x	2.1[16.7 µM]	x	-5.4	x	x
Cc1nnc(SCC(=O)NC2CCS(=O)(=O)C2)n1Cc1ccccc1 (stereo not drawn)	-65.9	-1.2	-2.2	-5.6	65.9*	-1.8
CN(C/C=C/c1ccccc1)Cc1cccc2ccccc12	-0.9	-3.9	-1.3	3.3	0.9	-0.2
CCOC(=O)N1CCN(C(=O)c2sc3nc(-c4ccc(F)cc4)cn3c2C)CC1	-1.1	-13.1	-0.6	-8.9	1.1	-1.0
CO[C@@H]1CN(C)C(=O)c2cc(NC(=O)Nc3ccccc3)ccc2OC[C@H](C)N(C(C)=O)C[C@@H]1C	x	3.1[16.7 µM]	x	-3.3	x	x
COc1ccc(NC(=O)c2cc(-c3ccco3)nc3ccccc23)cc1S(=O)(=O)N1CCOCC1	89.1*	-1.8	-2.9	4.0	-89.1	-2.1
COc1ccc(-c2nnc(-c3cc(OC)c(OC)c(OC)c3)o2)cc1OC	76.4*	-2.5	x	-8.8	-76.4	-8.6
COc1ccc(CN(C)C[C@@H]2Oc3ccc(NS(=O)(=O)c4cccs4)cc3C(=O)N([C@@H](C)CO)C[C@@H]2C)cc1	x	5.4[16.7 µM]	x	x	x	x
COc1ccc(CNC/C=C/c2ccccc2)cc1	-19.2	-21.9	-1.5	0.4	19.2	-1.0
COc1cccc(S(=O)(=O)N2CC[C@H]3[C@@H](CO)N(C)c4ccc(C#Cc5ccc(F)cc5)cc4[C@H]32)c1	x	-9.9[16.7 µM]	x	-13.0	x	x
COCCCNC1CS(=O)(=O)CC1O (stereo not drawn)	-22.9	-15.7	7.6	-11.4	22.9	72.5*
CCC(C)[C@@H](CN(N=O)[C@@H](Cc1ccccc1)CN(C)N=O)N(CCc1ccccc1)N=O (stereo partly drawn)	-67.6	0.7	-0.2	0.2	67.6*	-4.1
C[C@@H]1CCCCO[C@@H](CN(C)Cc2ccc(C(F)(F)F)cc2)[C@H](C)CN([C@H](C)CO)C(=O)c2cc(NC(=O)Nc3ccc(F)cc3)ccc2O1	x	-7.3[16.7 µM]	x	12.4	x	x
CC1(c2ccccc2)NC(=O)N(CC(=O)NNC(=O)c2ccccc2)C1=O (stereo not drawn)	-10.1	x	-1.0	x	10.1	-0.5
Cn1nc(-c2ccc(Cl)cc2)c2cc(C(=O)NCCN3CCOCC3)sc21	86.3*	11.7	-3.9	29.1	-86.3	x
CCCCn1c(N)c(N(CC)C(=O)c2ccccc2F)c(=O)[nH]c1=O	-8.5	x	-0.4	3.7	8.5	33.0*
C[C@]12C(=O)N(c3ccc(Br)cc3)C(=O)N1[C@@H]1c3ccccc3OC[C@@H]1[C@H]2c1ccccc1	74.5*	-3.1	0.6	1.6	-74.5	-0.1
Cc1ccc(S(=O)(=O)Nc2ccc3c(c2)C(=O)N([C@@H](C)CO)C[C@@H](C)[C@@H](CN(C)Cc2ccc(Cl)c(Cl)c2)OCCCC[C@@H](C)O3)cc1	x	-12.0[16.7 µM]	x	19.6	x	x
Cn1c(=O)c2c(nc3sccn32)n(C)c1=O	-68.7	-0.1	-0.3	-3.7	68.7*	-1.4
SMILES	SR-BI HDL uptake	miR122 inh	CAL PDZ FP-1	ARNT-TACC3 inh	SR-BI DiI-HDL act	CAL PDZ FP-2
O=C(CNC(=O)c1cccc(F)c1)N/N=C/c1cccnc1	-13.7	-1.7	-1.9	-1.6	x	-0.4
CCC(=O)Nc1ccc2c(c1)C(=O)N(C)C[C@@H](OC)[C@@H](C)CN(Cc1ccccn1)[C@H](C)CO2	x	10.3[16.7 µM]	x	-1.7	x	x
Cc1cc(=O)oc2cc(OCc3cc4c(cc3Cl)OCO4)ccc12	82.7*	-3.1	-1.0	5.6	-82.7	-7.1
CN1CCN(C(=O)CC2C(=O)NCCN2Cc2ccc(-c3ccccc3)cc2)CC1 (stereo not drawn)	-22.2	x	-0.7	0.6	22.2	71.3*
COc1ccc(C)cc1NC(=O)Nc1ccc(Br)cn1	3.2	-0.5	-0.3	-0.5	-3.2	46.4*
Cc1noc(C)c1NC(=O)N(C)C[C@@H]1Oc2ccc(NC(=O)c3ccncc3)cc2C(=O)N([C@H](C)CO)C[C@@H]1C	x	7.5[16.7 µM]	x	-2.9	x	x
COCC(C)N1CC(O)=C(c2nc(-c3ccc(Cl)cc3)cs2)C1=N (stereo not drawn)	81.5*	-17.1	0.0	-5.1	-81.5	-1.9
C/C=C/c1ccc([C@@H]2[C@@H](CO)N(C(=O)C3CC3)[C@H]2CN(C)C(=O)C2CC2)cc1	x	21.4[16.7 µM]	x	-7.2	x	x
Cc1c(C(=O)N2CCOCC2)c(S(=O)(=O)Nc2ccc(C(C)C)cc2)c(C)n1C	-2.3	-9.4	-1.1	-0.7	2.3	48.3*
Cc1cccc(NC(=O)c2sccc2-n2cccc2)c1C	29.8	-2.3	x	-1.1	-29.8	32.1*
CCOc1ccc(C(=O)Nc2nnc(NC(=S)Nc3ccccc3)s2)cc1	84.6*	-5.2	-0.7	-3.1	-84.6	-4.2
CCC(=O)N[C@H]1CC[C@H](CC(=O)NCC2CCCCC2)O[C@H]1CO	x	6.6[16.7 µM]	x	-17.6	x	x
O=C(Cn1cc(C(=S)N2CCOCC2)c2ccccc21)N1CCOCC1	-3.6	3.9	0.0	1.0	3.6	-2.0
CCCC(=O)Nc1nc2ccc(S(=O)(=O)N3CCCCC3)cc2s1	8.2	117.8*	-0.3	-7.6	-8.2	x
C[C@H](CO)N1C[C@H](C)[C@H](CN(C)Cc2ccc(C(=O)Nc3ccccc3N)cc2)Oc2ccc(NS(=O)(=O)c3cccs3)cc2CC1=O	x	103.9*[16.7 µM]	x	-10.7	x	x
COc1ccc(NC(=O)C2CCN(C(=O)C3CC(=O)N(c4ccc(C)cc4)C3)CC2)c(OC)c1 (stereo not drawn)	78.6*	x	-0.6	-0.6	-78.6	-5.1
O=C(C[C@@H]1C=C[C@@H](NC(=O)C2CCC2)[C@@H](CO)O1)NCc1ccncc1	x	x	x	-4.7	x	x
C[C@H](CO)N1C[C@H](C)[C@H](CN(C)Cc2ccc(C(=O)Nc3ccccc3N)cc2)Oc2ccc(NS(=O)(=O)c3ccccc3)cc2CC1=O	x	145.2*[16.7 µM]	x	9.5	x	x
CC(C)NC(=O)N(C)C[C@H]1Oc2cc(C#Cc3cccc(F)c3)ccc2S(=O)(=O)N([C@H](C)CO)C[C@H]1C	x	0.8[16.7 µM]	x	-2.2	x	x

High-throughput results from PubChem BioAssay.
